# Key:
# [1] = test system: Liver microsome; experiment: Detection of compound level in beagle dog liver microsomes treated with 100 uM of BMS-562086 after 1 hr by LC-MS/MS analysis
# [2] = Retention time of the compound by HPLC method; format: physicochemical
# [3] = Drug metabolism in mouse hepatocytes assessed as BMS-572273 metabolite level at 25 uM after 3 hrs by LC-MS/MS analysis; format: ADME, cell-based, Hepatocyte
# Summary of the method: (§1)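 Hepatocytes checked for viability by trypan blue exclusion, then diluted in Krebs-Henseleit buffer to 1.0 × 10^6 cells/ml. Incubated in duplicate with 25 µM compound at 37°C for 3 h on an orbital shaker (80 rpm) under 95/5 O2/CO2. Negative control had no cells. Stopped with ice-cold acetonitrile, sonicated, centrifuged; supernatant analysed by LC/MS/MS.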
# [4] = Drug metabolism in human cryopreserved hepatocytes assessed as DPH-124921 metabolite level at 25 uM after 3 hrs by LC-MS/MS analysis; format: ADME, cell-based, Hepatocyte
# Summary of the method: as §1
# [5] = test system: Liver microsome; experiment: Detection of compound level in rat liver microsomes treated with 100 uM of BMS-562086 after 1 hr by LC-MS/MS analysis
# [6] = test system: Liver microsome; experiment: Drug metabolism in beagle dog liver microsomes assessed as DPH-123554 metabolite level at 100 uM after 1 hr in presence of NADPH; format: ADME, Canis lupus familiaris
# Summary of the method: (§2)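 Mouse, rat, dog, monkey and human liver microsomes (1 mg/ml protein) were incubated with 100 µM compound in 100 mM phosphate buffer. Reactions were started with 1 mM NADPH and run 1 h at 37°C in duplicate. Controls lacked protein or NADPH, plus a 7-ethoxycoumarin (100 µM) positive control. Metabolites were identified by LC/MS/MS.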
# [7] = Drug metabolism in mouse hepatocytes assessed as DPH-123554 metabolite level at 25 uM after 3 hrs by LC-MS/MS analysis; format: ADME, cell-based, Hepatocyte
# Summary of the method: as §1
# [8] = test system: Liver microsome; experiment: Detection of compound level in human liver microsomes treated with 100 uM of BMS-562086 after 1 hr by LC-MS/MS analysis
# [9] = Drug metabolism in beagle dog hepatocytes assessed as DPH-124921 metabolite level at 25 uM after 3 hrs by LC-MS/MS analysis; format: ADME, cell-based, Canis lupus familiaris, Hepatocyte
# Summary of the method: (§3)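 Mouse, rat, dog, monkey and human hepatocytes (trypan blue viability checked) at 1.0×10^6 cells/ml in Krebs-Henseleit buffer were incubated with 25 µM compound, in duplicate. Conditions were 37°C, 95/5 O2/CO2, orbital shaking, 3 h. 7-Ethoxycoumarin and 7-hydroxycoumarin (100 µM) served as positive controls, with a cell-free negative control. Reactions were quenched with ice-cold acetonitrile, then sonicated and centrifuged; supernatants were analysed by LC/MS/MS.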
# [10] = test system: Liver microsome; experiment: Drug metabolism in human liver microsomes assessed as DPH-124921 metabolite level at 100 uM after 1 hr in presence of NADPH; format: ADME
# Summary of the method: (§4)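 Liver microsomes (1 mg/ml protein) in 100 mM phosphate buffer with 100 µM test compound. Reaction started by adding NADPH (1 mM), then run at 37°C for 1 h in a shaking water bath, in duplicate. Controls lacked microsomal protein or NADPH; 7-ethoxycoumarin (100 µM) was the positive control. Metabolites identified by LC/MS/MS.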
# [11] = Drug metabolism in rat hepatocytes at 25 uM after 3 hrs by LC-MS/MS analysis; format: ADME, cell-based, Hepatocyte
# Summary of the method: as §1
# [12] = Drug metabolism in mouse hepatocytes at 25 uM after 3 hrs by LC-MS/MS analysis; format: ADME, cell-based, Hepatocyte
# Summary of the method: as §1
# [13] = Drug metabolism in mouse hepatocytes assessed as DPH-124921 metabolite level at 25 uM after 3 hrs by LC-MS/MS analysis; format: ADME, cell-based, Hepatocyte
# Summary of the method: as §1
# [14] = Drug metabolism in cynomolgus monkey liver microsomes at 100 uM after 1 hr in presence of NADPH; format: ADME, Macaca fascicularis
# Summary of the method: as §2
# [15] = test system: Hepatocyte; experiment: Detection of compound level in mouse hepatocytes treated with 25 uM of BMS-562086 after 3 hrs by LC-MS/MS analysis; format: ADME, cell-based
# Summary of the method: as §3
# [16] = Drug metabolism in beagle dog hepatocytes assessed as BMS-572273 metabolite level at 25 uM after 3 hrs by LC-MS/MS analysis; format: ADME, cell-based, Canis lupus familiaris, Hepatocyte
# Summary of the method: as §3
# [17] = test system: Liver microsome; experiment: Drug metabolism in human liver microsomes assessed as DPH-123554 metabolite level at 100 uM after 1 hr in presence of NADPH; format: ADME
# Summary of the method: as §4
# [18] = Drug metabolism in rat hepatocytes assessed as DPH-123554 metabolite level at 25 uM after 3 hrs by LC-MS/MS analysis; format: ADME, cell-based, Hepatocyte
# Summary of the method: as §1
# [19] = Drug metabolism in cynomolgus monkey cryopreserved hepatocytes at 25 uM after 3 hrs by LC-MS/MS analysis; format: ADME, cell-based, Macaca fascicularis, Hepatocyte
# Summary of the method: as §3
# [20] = Drug metabolism in beagle dog hepatocytes assessed as DPH-123554 metabolite level at 25 uM after 3 hrs by LC-MS/MS analysis; format: ADME, cell-based, Canis lupus familiaris, Hepatocyte
# Summary of the method: as §3
# [21] = Drug metabolism in human cryopreserved hepatocytes at 25 uM after 3 hrs by LC-MS/MS analysis; format: ADME, cell-based, Hepatocyte
# Summary of the method: as §1
# [22] = Drug metabolism in cynomolgus monkey liver microsomes assessed as DPH-123554 metabolite level at 100 uM after 1 hr in presence of NADPH; format: ADME, Macaca fascicularis
# Summary of the method: as §2
# [23] = Detection of compound level in mouse liver microsomes treated with BMS-562086 by LC-MS/MS analysis
# [24] = Drug metabolism in rat hepatocytes assessed as DPH-124921 metabolite level at 25 uM after 3 hrs by LC-MS/MS analysis; format: ADME, cell-based, Hepatocyte
# Summary of the method: as §1
# [25] = Drug metabolism in mouse liver microsomes assessed as DPH-123554 metabolite level at 100 uM after 1 hr in presence of NADPH; format: ADME
# Summary of the method: as §4
# [26] = Drug metabolism in mouse liver microsomes assessed as DPH-124921 metabolite level at 100 uM after 1 hr in presence of NADPH; format: ADME
# Summary of the method: as §4
# [27] = Drug metabolism in cynomolgus monkey liver microsomes assessed as BMS-572273 metabolite level at 100 uM after 1 hr in presence of NADPH; format: ADME, Macaca fascicularis
# Summary of the method: as §2
# [28] = Drug metabolism in beagle dog hepatocytes at 25 uM after 3 hrs by LC-MS/MS analysis; format: ADME, cell-based, Canis lupus familiaris, Hepatocyte
# Summary of the method: as §3
# [29] = test system: Liver microsome; experiment: Drug metabolism in rat liver microsomes assessed as BMS-572273 metabolite level at 100 uM after 1 hr in presence of NADPH; format: ADME
# Summary of the method: as §4
# [30] = test system: Liver microsome; experiment: Drug metabolism in dog liver microsomes assessed as DPH-124921 metabolite level at 100 uM after 1 hr in presence of NADPH; format: ADME, Canis lupus familiaris
# Summary of the method: as §2
# [31] = Detection of compound level in cynomolgus monkey cryopreserved hepatocytes treated with 25 uM of BMS-562086 after 3 hrs by LC-MS/MS analysis; format: ADME, cell-based, Macaca fascicularis, Hepatocyte
# Summary of the method: as §3
# [32] = test system: Liver microsome; experiment: Drug metabolism in dog liver microsomes at 100 uM after 1 hr in presence of NADPH; format: ADME, Canis lupus familiaris
# Summary of the method: as §4
# [33] = Drug metabolism in cynomolgus monkey cryopreserved hepatocytes assessed as BMS-572273 metabolite level at 25 uM after 3 hrs by LC-MS/MS analysis; format: ADME, cell-based, Macaca fascicularis, Hepatocyte
# Summary of the method: as §3
# [34] = Detection of compound level in cynomolgus monkey liver microsomes treated with 100 uM of BMS-562086 after 1 hr by LC-MS/MS analysis
smiles,measurement,setting,value
COc1ccc(-c2c(C)nn3c(N)nc(C)nc23)c(C)n1,Drug metabolism,[1],metabolite_detected
same,Retention_time,[2],28.5 min
same,Drug metabolism,[3],metabolite_detected
same,Drug metabolism,[4],metabolite_detected
same,Drug metabolism,[5],metabolite_detected
same,Drug metabolism,[6],metabolite_detected
same,Drug metabolism,[7],metabolite_detected
same,Drug metabolism,[8],metabolite_detected
same,Drug metabolism,[9],metabolite_detected
same,Drug metabolism,[10],metabolite_detected
same,Drug metabolism,[11],metabolite_detected
same,Drug metabolism,[12],metabolite_detected
same,Drug metabolism,[13],metabolite_detected
same,Drug metabolism,[14],metabolite_detected
same,Drug metabolism,[15],metabolite_detected
same,Drug metabolism,[16],metabolite_detected
same,Drug metabolism,[17],metabolite_detected
same,Drug metabolism,[18],metabolite_detected
same,Drug metabolism,[19],metabolite_detected
same,Drug metabolism,[20],metabolite_detected
same,Drug metabolism,[21],metabolite_detected
same,Drug metabolism,[22],metabolite_detected
same,Drug metabolism,[23],metabolite_detected
same,Drug metabolism,[24],metabolite_detected
same,Drug metabolism,[25],metabolite_detected
same,Drug metabolism,[26],metabolite_detected
same,Drug metabolism,[27],metabolite_detected
same,Drug metabolism,[28],metabolite_detected
same,Drug metabolism,[29],metabolite_detected
same,Drug metabolism,[30],metabolite_detected
same,Drug metabolism,[31],metabolite_detected
same,Drug metabolism,[32],metabolite_detected
same,Drug metabolism,[33],metabolite_detected
same,Drug metabolism,[34],metabolite_detected
